The subject of assay [1] is HEp-2 cell viability, luminescence (cytotoxicity counter-screen). In words: viability loss of uninfected HEp-2 cells – cell-based, synthesized compounds, set 14, cytotoxicity control for RSV inhibitor project, dose response (AID 588483). An outline of the steps:
(§1)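 Test system: uninfected HEp-2 human cells, no virus added. Input: 10,595 HEp-2 cells per well. Times: six-day compound exposure at 37 °C. Technique: ATP-based luminescence with CellTiter-Glo reagent. Measure: percent viability versus cell-control median, CC50 from four-parameter fit. Dosing: two-fold compound dilution series, 0.5% DMSO final. Replication: triplicate wells per compound concentration.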

Assay in assay [2]: as above
The note with it: HEp-2 cell viability, luminescence (cytotoxicity counter-screen); at 150 µM (top of the series). An outline of the steps:
as §1
On the technique in general: Counterscreens check selectivity or assay interference.

SMILES strings stand for the structures. Where “and” joins values, the source holds several entries; their conditions need not be identical. Equal values may be shown once. Calls of active or inactive are those of the source.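 The calls were made as follows: active = viability below 70% at any tested concentration, read as cytotoxicity; inactive = the rest.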

Usually CC50 stands for the concentration that lowers cell viability or growth by half. Regarding `CN(C)c1ccc(Cn2c(=O)n(Cc3ccc(C(=O)NCC4COC4)cc3)c(=O)c3ccccc32)cc1`, the CC50 in assay [1] is 29.7 µM.

The viability is a read-out of living cells in per cent, often relative to untreated cells. Take `O=C(O)c1ccc(Cn2c(=O)n(Cc3ccc(C(=O)NCC4COC4)cc3)c(=O)c3ccccc32)cc1`: the viability in assay [2] was 119% (inactive) and 107% (inactive).

These data come from PubChem BioAssay AID588483 (Southern Research Specialized Biocontainment Screening …, 2011).
